Source: ChEMBL document CHEMBL1671817, “Synthesis of cationic antimicrobial β(2,2)-amino acid derivatives with potential for oral administration” (J Med Chem, 2011)
In brackets after ≈: the same amount, converted by molar mass. Activity calls are given as the source filed them. The rule behind the calls is not given here.

Assays:
[1] = Therapeutic index, ratio of EC50 for human RBC hemolytic activity to MIC for methicillin-resistant Staphylococcus epidermidis ATCC 27626; conditions: human red blood cells (RBC), read-out: TI
Procedure, shortened: (§1)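 Index taken as hemolytic EC50 divided by MIC for each strain. Hemolysis: human RBCs from heparinized blood, washed with 37 °C PBS, diluted to 10% hematocrit. Cells exposed at 1% v/v final to compound in PBS at 1–1000 μg/mL for 1 h at 37 °C with agitation. Hemoglobin read by supernatant A405 against PBS and 0.1% Triton X-100 controls. MICs in duplicate at 0.5–200 μg/mL.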

Staphylococcus aureus [2] = assay: Antimicrobial activity against methicillin-resistant Staphylococcus aureus ATCC 33591; assay type: functional
Procedure, shortened: (§2)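 MIC screen run at a contract lab. Each compound, as its ditrifluoroacetate salt, tested in duplicate at 200, 100, 50, 35, 15, 10, 5, 2.5, 1 and 0.5 μg/mL. Molar values calculated from the salt form. Gentamicin used as positive control.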

[3] = test system: Staphylococcus epidermidis; assay: Antimicrobial activity against methicillin-resistant Staphylococcus epidermidis ATCC 27626; assay type: functional; procedure, shortened: as §2
[4] = Therapeutic index, ratio of EC50 for human RBC hemolytic activity to MIC for Escherichia coli ATCC 25922; conditions: human red blood cells (RBC), read-out: TI; procedure, shortened: as §1
Staphylococcus aureus [5] = assay: Antimicrobial activity against Staphylococcus aureus ATCC 25923; assay type: functional
[6] = Therapeutic index, ratio of EC50 for human RBC hemolytic activity to MIC for methicillin-resistant Staphylococcus aureus ATCC 33591; conditions: human red blood cells (RBC), read-out: TI; procedure, shortened: as §1
[7] = Therapeutic index, ratio of EC50 for human RBC hemolytic activity to MIC for Staphylococcus aureus ATCC 25923; conditions: human red blood cells (RBC), read-out: TI; procedure, shortened: as §1
[8] = Permeability of the compound across phospholipid vesicle based barrier model at pH 7.4; assay type: ADME
Procedure, shortened: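 Passive diffusion through phospholipid vesicle-based barriers (egg lipid extract, ~82% phosphatidylcholine) on filter inserts at room temperature. Donor in phosphate buffer pH 7.4, or pH 5.5 for a poorly soluble compound; acceptor always pH 7.4. Inserts moved to fresh acceptor wells; UV 230 nm at 1, 2, 3, 3.5, 4, 4.5, 5 h; barrier resistance checked afterwards.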

[9] = Hemolytic activity against human RBC assessed as hemoglobin release after 1 hr; assay type: ADME, cell-based; conditions: Erythrocyte
Procedure, shortened: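 Heparinized human blood freed of plasma by centrifugation, washed three times in 37 °C PBS, diluted to 10% hematocrit and added to compound in PBS (1–1000 μg/mL) to 1% v/v erythrocytes. PBS negative, 0.1% v/v Triton X-100 positive control.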

Escherichia coli = assay: Antimicrobial activity against Escherichia coli ATCC 25922; assay type: functional
Pseudomonas aeruginosa = assay: Antimicrobial activity against Pseudomonas aeruginosa ATCC 27853; assay type: functional
[10] = Therapeutic index, ratio of EC50 for human RBC hemolytic activity to MIC for Pseudomonas aeruginosa ATCC 27853; conditions: human red blood cells (RBC), read-out: TI; procedure, shortened: as §1
Staphylococcus aureus [11] = assay: Antimicrobial activity against Staphylococcus aureus assessed as cell wall mesosome structure and septum of bacteria at 234 uM after 2 hrs by transmission electron microscopy; assay type: functional, organism-based
Staphylococcus aureus [12] = assay: Antimicrobial activity against Staphylococcus aureus assessed as cell wall mesosome structure and septum of bacteria at 117 uM after 3 hrs by transmission electron microscopy; assay type: functional, organism-based

SMILES | selectivity ratio [1] | MIC (Staphylococcus aureus [2]) [µM] | MIC [3] [µM] | selectivity ratio [4] | MIC (Staphylococcus aureus [5]) [µM] | selectivity ratio [6] | selectivity ratio [7] | permeability [8] | EC50 [9] [µM] | MIC (Escherichia coli) [µM] | MIC (Pseudomonas aeruginosa) [µM] | selectivity ratio [10] | Activity (Staphylococcus aureus [11]) | Activity (Staphylococcus aureus [12])
CN1CCN(C(=O)C(CN)(Cc2ccc3ccccc3c2)Cc2ccc3ccccc3c2)CC1.O=C(O)C(F)(F)F.O=C(O)C(F)(F)F | 20 | 7.4 | 15 | 14 | 15 | 41 | 20 | permeable | 303 | 22 |  |  |  | 
CN(C)CCNC(=O)C(CN)(Cc1ccc2ccccc2c1)Cc1ccc2ccccc2c1.O=C(O)C(F)(F)F.O=C(O)C(F)(F)F | 16 | 7.5 | 7.5 | 5.1 | 7.5 | 16 | 16 | permeable | 117 | 23 | 300 | 0.4 |  | 
CN(C)CCNC(=O)C(CN)(CCCc1ccccc1)CCCc1ccccc1.O=C(O)C(F)(F)F.O=C(O)C(F)(F)F | 9.1 | 56 | 56 | 3.2 | 56 | 9.1 | 9.1 |  | 507 | 160 |  |  |  | 
CN(C)CCN1CCN(C(=O)C(CN)(Cc2ccc(C(F)(F)F)cc2)Cc2ccc(C(F)(F)F)cc2)CC1.O=C(O)C(F)(F)F.O=C(O)C(F)(F)F | 17 | 6.5 | 65 | 8.6 | 45 | 172 | 25 |  | 1120 | 129 |  |  |  | 
CN(C)CCN1CCN(C(=O)C(CN)(Cc2ccc(C(C)(C)C)cc2)Cc2ccc(C(C)(C)C)cc2)CC1.O=C(O)C(F)(F)F.O=C(O)C(F)(F)F | 26 | 13 | 13 | 26 | 13 | 26 | 26 |  | 337 | 13 | 255 | 1.3 |  | 
CN1CCN(C(=O)C(CN)(Cc2ccc(C(F)(F)F)cc2)Cc2ccc(C(F)(F)F)cc2)CC1.O=C(O)C(F)(F)F.O=C(O)C(F)(F)F | 7.5 | 14 | 70 | 7.5 | 49 | 38 | 11 |  | 525 | 70 |  |  |  | 
CN(C)CCNC(=O)C(CN)(Cc1ccc(C(C)(C)C)cc1)Cc1ccc(C(C)(C)C)cc1.O=C(O)C(F)(F)F.O=C(O)C(F)(F)F | 74 | 7.4 | 3.7 | 37 | 7.4 | 37 | 37 |  | 274 | 7.4 | 74 | 3.7 |  | 
NCCNC(=O)C(CN)(Cc1ccc(C(F)(F)F)cc1)Cc1ccc(C(F)(F)F)cc1.O=C(O)C(F)(F)F.O=C(O)C(F)(F)F | 28 | 7.4 | 15 | 8 | 15 | 57 | 28 |  | 425 | 52 |  |  |  | 
CC(C)(C)c1ccc(CC(CN)(Cc2ccc(C(C)(C)C)cc2)C(=O)NCCN)cc1.O=C(O)C(F)(F)F.O=C(O)C(F)(F)F | 4.7 | 3.8 | 3.8 | 2.3 | 3.8 | 4.7 | 4.7 |  | 18 | 7.7 | 23 | 0.8 |  | 
NCCNC(=O)C(CN)(Cc1ccc2ccccc2c1)Cc1ccc2ccccc2c1.O=C(O)C(F)(F)F.O=C(O)C(F)(F)F | 117 | 7.8 | 3.9 | 19 | 3.9 | 59 | 117 |  | 457 | 24 | 55 | 8.3 | Active | Active
CN(C)CCN1CCN(C(=O)C(CN)(Cc2ccc3ccccc3c2)Cc2ccc3ccccc3c2)CC1.O=C(O)C(F)(F)F.O=C(O)C(F)(F)F | 29 | 3.4 | 14 | 8.5 | 20 | 120 | 20 | permeable | 409 | 48 |  |  |  | 
CN(C)CCN1CCN(C(=O)C(CN)(CCCc2ccccc2)CCCc2ccccc2)CC1 |  | 72 (≈ 33.5 µg/mL) | 72 (≈ 33.5 µg/mL) |  | 289 (≈ 134 µg/mL) |  |  |  |  | 289 (≈ 134 µg/mL) |  |  |  | 
CN1CCN(C(=O)C(CN)(CCCc2ccccc2)CCCc2ccccc2)CC1 |  | 315 (≈ 128 µg/mL) | 315 (≈ 128 µg/mL) |  | 315 (≈ 128 µg/mL) |  |  |  |  | 315 (≈ 128 µg/mL) |  |  |  | 
CN(C)CCNC(=O)C(CN)(Cc1ccc(C(F)(F)F)cc1)Cc1ccc(C(F)(F)F)cc1.O=C(O)C(F)(F)F.O=C(O)C(F)(F)F | 22 | 7.1 | 21 | 9.4 | 14 | 66 | 33 |  | 468 | 50 |  |  |  | 
CN1CCN(C(=O)C(CN)(Cc2ccc(C(C)(C)C)cc2)Cc2ccc(C(C)(C)C)cc2)CC1.O=C(O)C(F)(F)F.O=C(O)C(F)(F)F | 48 | 15 | 7.2 | 23 | 15 | 23 | 23 |  | 348 | 15 | 289 | 1.2 |  | 
NCCNC(=O)C(CN)(CCCc1ccccc1)CCCc1ccccc1.O=C(O)C(F)(F)F.O=C(O)C(F)(F)F | 55 | 59 | 25 | 4.1 | 71 | 23 | 19 |  | 1380 | 336 |  |  |  | 
